Results reported in ChEMBL document CHEMBL5543089, “Discovery of a novel, highly potent EZH2 PROTAC degrader for targeting non-canonical oncogenic functions of EZH2” (Eur J Med Chem, 2024).
Calls of active or inactive are those of the source. The rule behind the calls is not given here.

Columns and labels:
[1] = target: T1, von Hippel-Lindau disease tumor suppressor/Histone-lysine N-methyltransferase EZH2 (Homo sapiens, UniProt Q15910+P40337); test: PROTAC activity at VHL/EZH2 degradation in human MDA-MB-468 cells assessed as protein degradation at 0.1 to 3 uM measured after 48 hrs by Western blot analysis; format: cell-based; details: dose 0.1-3 µM
T1 sequence (P40337 whole entry, looked up): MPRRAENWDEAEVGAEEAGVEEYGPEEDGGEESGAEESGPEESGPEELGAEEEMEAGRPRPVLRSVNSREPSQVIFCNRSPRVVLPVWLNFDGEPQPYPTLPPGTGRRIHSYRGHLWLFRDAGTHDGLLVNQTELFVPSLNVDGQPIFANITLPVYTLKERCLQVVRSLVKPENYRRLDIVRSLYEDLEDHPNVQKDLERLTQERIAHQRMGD
T1 sequence (Q15910 whole entry, looked up): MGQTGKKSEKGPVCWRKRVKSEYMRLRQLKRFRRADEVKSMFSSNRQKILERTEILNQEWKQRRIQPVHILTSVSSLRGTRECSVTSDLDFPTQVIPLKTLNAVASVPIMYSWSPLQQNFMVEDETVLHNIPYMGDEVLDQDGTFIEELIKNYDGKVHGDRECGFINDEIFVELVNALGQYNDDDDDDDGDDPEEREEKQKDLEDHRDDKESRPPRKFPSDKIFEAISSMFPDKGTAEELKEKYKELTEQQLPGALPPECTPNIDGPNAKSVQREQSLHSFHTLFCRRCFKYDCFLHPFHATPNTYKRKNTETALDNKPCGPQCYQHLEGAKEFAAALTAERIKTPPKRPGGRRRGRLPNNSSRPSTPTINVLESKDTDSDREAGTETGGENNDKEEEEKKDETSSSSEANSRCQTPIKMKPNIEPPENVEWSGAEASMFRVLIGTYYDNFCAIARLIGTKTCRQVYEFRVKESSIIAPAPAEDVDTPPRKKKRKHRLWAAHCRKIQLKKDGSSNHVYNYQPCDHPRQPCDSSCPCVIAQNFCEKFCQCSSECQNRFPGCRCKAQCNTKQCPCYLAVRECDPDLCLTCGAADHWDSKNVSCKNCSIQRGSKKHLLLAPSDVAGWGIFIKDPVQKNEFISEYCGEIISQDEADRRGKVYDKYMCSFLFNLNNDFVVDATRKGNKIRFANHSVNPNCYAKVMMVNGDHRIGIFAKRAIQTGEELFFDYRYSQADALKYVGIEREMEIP
Summary of the method: (§1)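 BT549 (RPMI-1640) and MDA-MB-468 (DMEM) cells were treated for 48 h. RIPA lysates (~10 μg) were immunoblotted for EZH2 with β-actin as loading control. Blots are representative of three biological experiments.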

[2] = target: T1, von Hippel-Lindau disease tumor suppressor/Histone-lysine N-methyltransferase EZH2; test: PROTAC activity at VHL/EZH2 degradation in MLLr AML cell line human EOL1 cells assessed as protein degradation at 0.5 uM measured after 24 hrs in presence of 5 uM VHL-1 by Western blot analysis; format: cell-based
Summary of the method: (§2)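 EOL-1 cells were pre-treated for 2 h with MLN4924 (0.05 μM), EPZ-6438 (5 μM) or VHL-1 (5 μM), then given 0.5 μM degrader for 24 h. EZH2 was assessed by Western blot against β-actin. Blots are representative of two biological experiments.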

[3] = target: Protein arginine N-methyltransferase 3 (Homo sapiens) (UniProt O60678); test: Inhibition of human PRMT3 assessed as methyltransferase activity using Histone H3 as substrate at 10 uM by radioisotope based MT HotSpot assay relative to control
Summary of the method: (§3)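 Radioisotope-based methyltransferase assay (MT HotSpot) run by a contract lab. Compound was tested at 10 μM against a panel of 20 methyltransferases, in duplicate. Values are means ± SD of two replicates.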

[4] = target: Protein arginine N-methyltransferase 7 (Homo sapiens) (UniProt Q9NVM4); test: Inhibition of human PRMT7 assessed as methyltransferase activity using GST-GAR as substrate at 10 uM by radioisotope based MT HotSpot assay relative to control; summary of the method: as §3
[5] = target: von Hippel-Lindau disease tumor suppressor/Polycomb protein SUZ12 (Homo sapiens) (UniProt Q15022+P40337); test: PROTAC activity at VHL/SUZ12 degradation in MLLr AML cell line human EOL1 cells assessed as protein degradation at 1 to 1000 nM […] measured after 1 to 24 hrs by Western blot analysis; format: cell-based; details: dose 1-1000 nM, time 1-24 hrs
von Hippel-Lindau disease tumor suppressor/Polycomb protein SUZ12 (Homo sapiens), sequence (P40337 whole entry, looked up): as the sequence (P40337 whole entry, looked up) above
von Hippel-Lindau disease tumor suppressor/Polycomb protein SUZ12 (Homo sapiens), sequence (Q15022 whole entry, looked up): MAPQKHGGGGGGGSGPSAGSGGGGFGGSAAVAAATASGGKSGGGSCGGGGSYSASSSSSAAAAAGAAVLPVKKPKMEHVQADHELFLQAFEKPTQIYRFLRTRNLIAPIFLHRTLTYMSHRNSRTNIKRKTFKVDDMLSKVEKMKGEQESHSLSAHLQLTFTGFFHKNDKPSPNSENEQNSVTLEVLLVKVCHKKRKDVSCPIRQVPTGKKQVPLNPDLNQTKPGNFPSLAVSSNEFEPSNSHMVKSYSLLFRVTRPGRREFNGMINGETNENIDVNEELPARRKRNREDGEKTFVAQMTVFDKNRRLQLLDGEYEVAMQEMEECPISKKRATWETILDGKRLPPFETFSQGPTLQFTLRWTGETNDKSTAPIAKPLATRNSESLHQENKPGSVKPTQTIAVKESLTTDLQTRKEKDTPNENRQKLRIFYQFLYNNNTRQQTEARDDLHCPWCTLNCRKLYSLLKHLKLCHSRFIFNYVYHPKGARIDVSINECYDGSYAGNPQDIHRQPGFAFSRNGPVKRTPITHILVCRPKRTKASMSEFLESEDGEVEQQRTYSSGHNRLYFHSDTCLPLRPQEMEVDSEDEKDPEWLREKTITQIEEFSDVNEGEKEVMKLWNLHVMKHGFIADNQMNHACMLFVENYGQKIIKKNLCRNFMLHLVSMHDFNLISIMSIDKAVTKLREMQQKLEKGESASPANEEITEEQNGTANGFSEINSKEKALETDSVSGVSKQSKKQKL
Summary of the method: (§4)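 Cells were seeded at 0.5–2 million per well and treated for 24 h, or for the stated times at 300 nM in the time course. Lysis was in RIPA with protease inhibitors; ~10 μg protein was run on SDS-PAGE and blotted to PVDF. Detection used fluorescent immunoblotting for EZH2, EED and SUZ12, with β-actin as loading control. Blots are representative of two biological experiments.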

[6] = target: T1, von Hippel-Lindau disease tumor suppressor/Histone-lysine N-methyltransferase EZH2; test: PROTAC activity at VHL/EZH2 degradation in human RS4-11 cells assessed as protein degradation at 0.1 uM measured after 24 hrs by Western blot analysis; format: cell-based; summary of the method: as §4
[7] = target: Protein arginine N-methyltransferase 8 (Homo sapiens) (UniProt Q9NR22); test: Inhibition of human PRMT8 assessed as methyltransferase activity using Histone H4 as substrate at 10 uM by radioisotope based MT HotSpot assay relative to control; summary of the method: as §3
Protein arginine N-methyltransferase 8 (Homo sapiens), sequence (Q9NR22 2-394 limits assumed): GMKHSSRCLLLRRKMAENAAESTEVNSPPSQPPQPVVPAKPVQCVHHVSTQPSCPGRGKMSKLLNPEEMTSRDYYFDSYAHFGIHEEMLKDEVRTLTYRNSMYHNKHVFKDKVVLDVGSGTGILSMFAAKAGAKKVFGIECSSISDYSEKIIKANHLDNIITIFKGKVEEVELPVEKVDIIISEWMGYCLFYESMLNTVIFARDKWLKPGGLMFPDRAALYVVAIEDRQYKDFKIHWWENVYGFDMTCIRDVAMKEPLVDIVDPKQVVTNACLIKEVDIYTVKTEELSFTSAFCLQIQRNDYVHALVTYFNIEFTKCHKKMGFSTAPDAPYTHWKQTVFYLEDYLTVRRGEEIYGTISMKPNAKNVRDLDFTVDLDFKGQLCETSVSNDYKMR

[8] = target: Histone-lysine N-methyltransferase NSD2 (Homo sapiens) (UniProt O96028); test: Inhibition of human NSD2 assessed as methyltransferase activity using Nucleosomes as substrate at 10 uM by radioisotope based MT HotSpot assay relative to control; summary of the method: as §3
[9] = Cmax in mouse at 50 mg/kg, ip measured after 4 hrs; format: ADME, organism-based; details: in vivo
BT-549 [10] = test: Anti-proliferative activity against human BT-549 cells spheroid TNBC model assessed as decrease in cell viability at 2.5 to 20 uM by Cell Titer Glo 3D assay; format: functional, cell-based; details: dose 2.5-20 µM
Summary of the method: (§5)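 BT549 cells were coated with nanoshuttle (1 μL per 2000 cells, 24 h) and magnetically levitated in low-adhesion plates. They were grown 7 days at 37 °C until a single solid spheroid formed, then treated 5 d with compound or DMSO. Spheroid area was measured from images, and viability by CellTiter-Glo 3D. Data are means ± SD of three biological experiments, analysed by one-way ANOVA.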

Homo sapiens = species: Homo sapiens; test: Inhibition of human PRMT1 assessed as methyltransferase activity using Histone H4 /H4 (1-15)-Biotin as substrate at 10 uM by radioisotope based MT HotSpot assay relative to control; summary of the method: as §3
[11] = target: T1, von Hippel-Lindau disease tumor suppressor/Histone-lysine N-methyltransferase EZH2; test: PROTAC activity at VHL/EZH2 degradation in MLLr AML cell line human EOL1 cells assessed as protein degradation at 0.5 uM measured after 24 hrs in presence of 0.05 uM MLN4924 by Western blot analysis; format: cell-based; summary of the method: as §2
[12] = target: Histone-lysine N-methyltransferase SUV39H2 (Homo sapiens) (UniProt Q9H5I1); test: Inhibition of human SUV39H2 assessed as methyltransferase activity using Histone H3 as substrate at 10 uM by radioisotope based MT HotSpot assay relative to control
MV4-11 = test: Anti-proliferative activity against human MV4-11 cells assessed as cell viability measured after 5 days incubation by CCK-8 assay; format: functional, cell-based; details: MV4-11, 120 h
Summary of the method: (§6)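 Cells plated at 3,000–10,000 per well and exposed to serial dilutions for 5 days at 37 °C. CCK-8 (1x) was added for 2–4 h, with absorbance read at 450 nm against a 690 nm reference. IC50 was taken from curve fits. Leukemia lines were grown in RPMI-1640, K562 in IMDM and MDA-MB-468 in DMEM, all with 10 % FBS. Values are means ± SD of two biological experiments (three for BT549 and MDA-MB-468).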

[13] = Toxicity in mouse at 50 mg/kg, ip measured after 4 hrs; format: organism-based; details: in vivo
MDA-MB-468 = test: Anti-proliferative activity against human MDA-MB-468 cells assessed as cell growth inhibition measured after 5 days incubation by CCK-8 assay; format: functional, cell-based; details: MDA-MB-468, 120 h; summary of the method: as §6
[14] = target: N-lysine methyltransferase KMT5A (Homo sapiens) (UniProt Q9NQR1); test: Inhibition of human SET8 assessed as methyltransferase activity using Nucleosomes as substrate at 10 uM by radioisotope based MT HotSpot assay relative to control; summary of the method: as §3
[15] = target: Histone-lysine N-methyltransferase EHMT2 (Homo sapiens) (UniProt Q96KQ7); test: Inhibition of human G9a assessed as methyltransferase activity using Histone H3 as substrate at 10 uM by radioisotope based MT HotSpot assay relative to control; summary of the method: as §3
EOL1 = test: Anti-proliferative activity against human EOL1 cells assessed as cell viability measured after 5 days incubation by CCK-8 assay; format: functional, cell-based; details: EOL1, 120 h; summary of the method: as §6
BT-549 [16] = test: Inhibition of cell growth in human BT-549 cell spheroid TNBC model assessed as reduction in size of spheroid at 2.5 to 20 uM measured after 5 days by 3D cell culture assay; format: functional, cell-based; details: dose 2.5-20 µM, time 5.0 day; summary of the method: as §5
[17] = target: Histone-lysine N-methyltransferase, H3 lysine-36 specific (Homo sapiens) (UniProt Q96L73); test: Inhibition of human NSD1 assessed as methyltransferase activity using Nucleosomes as substrate at 10 uM by radioisotope based MT HotSpot assay relative to control; summary of the method: as §3
Histone-lysine N-methyltransferase, H3 lysine-36 specific (Homo sapiens), sequence (Q96L73 whole entry): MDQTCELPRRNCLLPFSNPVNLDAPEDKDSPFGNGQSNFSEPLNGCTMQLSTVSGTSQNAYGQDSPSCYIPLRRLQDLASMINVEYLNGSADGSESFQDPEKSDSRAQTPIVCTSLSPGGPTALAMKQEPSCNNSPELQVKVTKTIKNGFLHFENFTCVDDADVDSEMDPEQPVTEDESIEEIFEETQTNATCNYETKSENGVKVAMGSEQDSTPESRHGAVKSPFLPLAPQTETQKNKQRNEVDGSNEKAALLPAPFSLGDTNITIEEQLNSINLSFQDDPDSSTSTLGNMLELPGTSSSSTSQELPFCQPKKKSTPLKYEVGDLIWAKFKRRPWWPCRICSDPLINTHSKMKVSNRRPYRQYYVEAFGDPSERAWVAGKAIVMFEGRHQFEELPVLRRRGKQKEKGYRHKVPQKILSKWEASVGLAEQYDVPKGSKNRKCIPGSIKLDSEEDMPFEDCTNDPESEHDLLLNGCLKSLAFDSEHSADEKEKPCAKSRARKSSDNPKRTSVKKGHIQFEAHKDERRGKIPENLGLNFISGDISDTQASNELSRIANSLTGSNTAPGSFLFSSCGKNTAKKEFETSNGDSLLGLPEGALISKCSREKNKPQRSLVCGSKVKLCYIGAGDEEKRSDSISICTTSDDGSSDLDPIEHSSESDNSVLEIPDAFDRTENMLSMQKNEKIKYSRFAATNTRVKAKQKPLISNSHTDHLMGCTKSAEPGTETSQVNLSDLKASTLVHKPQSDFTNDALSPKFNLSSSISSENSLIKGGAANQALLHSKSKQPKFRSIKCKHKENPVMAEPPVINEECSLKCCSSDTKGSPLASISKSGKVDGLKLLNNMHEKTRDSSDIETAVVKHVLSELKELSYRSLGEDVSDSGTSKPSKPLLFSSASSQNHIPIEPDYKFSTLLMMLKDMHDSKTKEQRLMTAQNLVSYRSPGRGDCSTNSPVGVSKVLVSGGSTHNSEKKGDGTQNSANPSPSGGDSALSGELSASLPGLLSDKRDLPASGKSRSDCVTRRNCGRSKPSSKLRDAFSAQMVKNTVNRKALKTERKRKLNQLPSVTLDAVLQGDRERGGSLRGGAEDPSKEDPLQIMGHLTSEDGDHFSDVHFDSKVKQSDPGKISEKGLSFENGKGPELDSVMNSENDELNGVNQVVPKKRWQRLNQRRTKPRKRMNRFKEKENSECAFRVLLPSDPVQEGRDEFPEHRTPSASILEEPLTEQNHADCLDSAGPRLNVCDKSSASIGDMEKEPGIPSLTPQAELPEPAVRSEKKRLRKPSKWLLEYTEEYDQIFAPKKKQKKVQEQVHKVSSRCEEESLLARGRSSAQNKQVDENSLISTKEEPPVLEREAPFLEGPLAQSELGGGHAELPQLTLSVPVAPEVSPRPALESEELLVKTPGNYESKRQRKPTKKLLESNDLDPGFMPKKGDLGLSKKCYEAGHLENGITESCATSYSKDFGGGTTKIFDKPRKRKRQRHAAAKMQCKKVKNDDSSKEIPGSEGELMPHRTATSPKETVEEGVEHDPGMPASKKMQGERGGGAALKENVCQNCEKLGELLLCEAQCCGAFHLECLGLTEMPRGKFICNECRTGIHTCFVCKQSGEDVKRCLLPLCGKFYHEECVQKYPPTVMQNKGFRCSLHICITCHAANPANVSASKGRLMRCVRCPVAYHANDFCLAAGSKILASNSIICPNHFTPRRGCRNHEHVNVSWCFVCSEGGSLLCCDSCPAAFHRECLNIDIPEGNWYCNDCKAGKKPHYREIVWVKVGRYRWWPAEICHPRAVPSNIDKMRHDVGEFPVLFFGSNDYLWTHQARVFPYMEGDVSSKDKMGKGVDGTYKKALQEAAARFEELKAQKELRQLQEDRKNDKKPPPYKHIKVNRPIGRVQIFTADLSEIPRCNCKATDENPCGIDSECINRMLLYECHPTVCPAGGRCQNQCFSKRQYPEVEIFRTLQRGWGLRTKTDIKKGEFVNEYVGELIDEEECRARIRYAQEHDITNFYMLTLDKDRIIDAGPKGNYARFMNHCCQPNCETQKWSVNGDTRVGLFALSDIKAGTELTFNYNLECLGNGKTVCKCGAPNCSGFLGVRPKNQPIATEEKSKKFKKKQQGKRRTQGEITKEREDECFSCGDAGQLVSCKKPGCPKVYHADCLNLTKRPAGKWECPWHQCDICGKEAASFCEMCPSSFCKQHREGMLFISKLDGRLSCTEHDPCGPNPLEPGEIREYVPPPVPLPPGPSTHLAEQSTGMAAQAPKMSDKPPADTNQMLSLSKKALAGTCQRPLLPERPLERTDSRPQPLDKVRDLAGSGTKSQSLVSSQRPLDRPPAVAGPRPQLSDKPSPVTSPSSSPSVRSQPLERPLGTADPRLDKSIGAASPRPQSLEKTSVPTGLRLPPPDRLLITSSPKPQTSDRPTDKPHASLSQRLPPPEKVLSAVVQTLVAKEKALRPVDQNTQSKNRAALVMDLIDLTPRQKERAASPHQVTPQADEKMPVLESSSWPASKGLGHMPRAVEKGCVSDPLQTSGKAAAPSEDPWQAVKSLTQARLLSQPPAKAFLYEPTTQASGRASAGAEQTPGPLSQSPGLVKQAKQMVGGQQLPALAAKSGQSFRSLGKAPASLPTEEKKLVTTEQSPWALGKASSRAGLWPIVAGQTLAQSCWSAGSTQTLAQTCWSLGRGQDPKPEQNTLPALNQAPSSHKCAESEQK

[18] = target: T1, von Hippel-Lindau disease tumor suppressor/Histone-lysine N-methyltransferase EZH2; test: PROTAC activity at VHL/EZH2 degradation in human BT-549 cells assessed as protein degradation at 0.1 to 3 uM measured after 48 hrs by Western blot analysis; format: cell-based; details: dose 0.1-3 µM; summary of the method: as §1

Question: For `CCN(c1cc(-c2ccc(CN3CCN(CCC(=O)NCCCCCCCCCCC(=O)N[C@H](C(=O)N4C[C@H](O)C[C@H]4C(=O)NCc4ccc(-c5scnc5C)cc4)C(C)(C)C)CC3)cc2)cc(C(=O)NCc2c(C)cc(C)[nH]c2=O)c1C)C1CCOCC1`, which Activity [1] is on record?
Answer: The Activity was “Active”.

Question: And the Activity [2]?
Answer: The Activity was “inactive”.

Question: What about the inhibition [3] of the same molecule?
Answer: Its inhibition is < 50%.

Question: What about the inhibition [4] of the same molecule?
Answer: The inhibition was < 50%.

Question: What about the Activity [5] of the same molecule?
Answer: Its Activity is “Active”.

Question: And the Activity [6]?
Answer: The Activity was “Active”.

Question: And the inhibition [7]?
Answer: The inhibition was < 50%.

Question: And the inhibition [8]?
Answer: The inhibition was < 50%.

Question: What about the Cmax [9] of the same molecule?
Answer: Its Cmax is 3.9 µM.

Question: And the Activity (BT-549 [10])?
Answer: Its Activity is “Active”.

Question: And the inhibition (Homo sapiens)?
Answer: Its inhibition is < 50%.

Question: What about the Activity [11] of the same molecule?
Answer: Its Activity is “inactive”.

Question: What about the inhibition [12] of the same molecule?
Answer: Its inhibition is < 50%.

Question: And the IC50 (MV4-11)?
Answer: Its IC50 is 170 nM.

Question: And the Activity [13]?
Answer: Its Activity is “Non-Toxic”.

Question: What about the IC50 (MDA-MB-468) of the same molecule?
Answer: Its IC50 is 450 nM.

Question: And the inhibition [14]?
Answer: The inhibition was < 50%.

Question: And the inhibition [15]?
Answer: Its inhibition is < 50%.

Question: And the IC50 (EOL1)?
Answer: The IC50 was 110 nM.

Question: What about the inhibition (BT-549 [16]) of the same molecule?
Answer: The inhibition was “Active”.

Question: What about the inhibition [17] of the same molecule?
Answer: The inhibition was < 50%.

Question: What about the Activity [18] of the same molecule?
Answer: Its Activity is “Active”.
